The text below walks through data of ChEMBL document CHEMBL4229344 (Eur J Med Chem, 2018).

What is called bioavailability is the share of a dose that reaches the circulation, judged against a reference dose that is usually intravenous. A high value points to much systemic uptake. As a reminder, the GI50 is the concentration at which growth is held to half of that of the control. As usually defined, the Cmax is the peak of the concentration-time curve.

Activity calls are given as the source filed them. No cut-off for these calls is given here. Bounds are passed on as bounds.

Series [1] concerns the target Mitogen-activated protein kinase kinase kinase 6 (Homo sapiens) (UniProt O95382). Briefly: Binding affinity to wild-type human partial length ASK2 (M278 to R972 residues) expressed in mammalian expression system assessed as residual binding level at 1 uM by Kinomescan method relative to control. An outline of the steps: (§1)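 Single-concentration KINOMEscan (DiscoverX) binding screen at 1 μM against a panel of 468 purified kinases and mutants. The read-out is binding relative to control.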

For series [2], the target named is Discoidin domain-containing receptor 2 (Homo sapiens) (UniProt Q16832). Put plainly: Binding affinity to wild-type human partial length DDR2 (V555 to E855 residues) expressed in mammalian expression system assessed as residual binding level at 1 uM by Kinomescan method relative to control. The essentials:
(§2)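 Kinome-wide competition binding screen against a panel of 468 purified kinases/mutants, with the test compound at a single concentration of 1 μM. Read-out is the relative binding activity of each kinase in the presence of compound.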

In series [3] the test system is Epidermal growth factor receptor (Homo sapiens), P00533 [T790M]. Put plainly: Binding affinity to human partial length EGFR T790M mutant (R669 to G1022 residues) expressed in mammalian expression system assessed as residual binding level at 1 uM by Kinomescan method relative to control. An outline of the steps:
(§3)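 Kinome-wide single-concentration binding screen (KINOMEscan) at 1 μM against a panel of 468 purified kinases and mutants. Read-out is relative binding of each kinase compared with control. Selectivity across the panel was summarised as an S(10) score.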

The target in series [4] is Ephrin type-B receptor 2 (Homo sapiens) (UniProt P29323). Briefly: Binding affinity to wild-type human partial length EPHB2 (I597 to L902 residues) expressed in bacterial expression system assessed as residual binding level at 1 uM by Kinomescan method relative to control.
Series [5] deals with Receptor tyrosine-protein kinase erbB-4 (Homo sapiens) (UniProt Q15303). Put plainly: Binding affinity to wild-type human partial length ERBB4 (L690 to K994 residues) expressed in bacterial expression system assessed as residual binding level at 1 uM by Kinomescan method relative to control.
For series [6], the target named is Mitogen-activated protein kinase 6 (Homo sapiens) (UniProt Q16659). Put plainly: Binding affinity to wild-type human partial length ERK3 (M1 to P413 residues) expressed in bacterial expression system assessed as residual binding level at 1 uM by Kinomescan method relative to control. An outline of the steps:
as §2

The test system of series [7] is Receptor-type tyrosine-protein kinase FLT3 (Homo sapiens), P36888 [UNDEFINED MUTATION]. Briefly: Binding affinity to human partial length FLT3 ITD mutant expressed in bacterial expression system assessed as residual binding level at 1 uM by Kinomescan method relative to control. The essentials:
as §3

In series [8] the test system is Hepatocyte growth factor receptor (Homo sapiens), P08581 [M1250T]. Briefly: Binding affinity to human partial length MET M1250T mutant (D1010 to S1367 residues) expressed in bacterial expression system assessed as residual binding level at 1 uM by Kinomescan method relative to control. An outline of the steps: as §3
Series [9] addresses Mitogen-activated protein kinase kinase kinase 11 (Homo sapiens) (UniProt Q16584). Briefly: Binding affinity to wild-type human partial length MLK3 (I77 to W399 residues) expressed in bacterial expression system assessed as residual binding level at 1 uM by Kinomescan method relative to control.
Series [10] has as its target Serine/threonine-protein kinase Nek1 (Homo sapiens) (UniProt Q96PY6). Briefly: Binding affinity to wild-type human partial length NEK1 (M1 to K278 residues) expressed in bacterial expression system assessed as residual binding level at 1 uM by Kinomescan method relative to control.
For series [11], the target named is Serine/threonine-protein kinase OSR1 (Homo sapiens) (UniProt O95747). Briefly: Binding affinity to wild-type human full length OSR1 (M1 to S527 residues) expressed in mammalian expression system assessed as residual binding level at 1 uM by Kinomescan method relative to control. The essentials: as §1
Series [12] addresses Phosphatidylinositol 3-kinase C2 domain-containing subunit gamma (Homo sapiens) (UniProt O75747). Briefly: Binding affinity to wild-type human partial length PIK3C2G (M1 to I1446 residues) expressed in mammalian expression system assessed as residual binding level at 1 uM by Kinomescan method relative to control.
Series [13] relates to Proto-oncogene tyrosine-protein kinase receptor Ret (Homo sapiens), P07949 [V804M]. Put plainly: Binding affinity to human partial length RET V804M mutant (E713 to D1014 residues) expressed in bacterial expression system assessed as residual binding level at 1 uM by Kinomescan method relative to control. The essentials:
as §3

Series [14] has as its target Serine/threonine-protein kinase RIO1 (Homo sapiens) (UniProt Q9BRS2). Briefly: Binding affinity to wild-type human full length RIOK1 (M1 to K568 residues) expressed in bacterial expression system assessed as residual binding level at 1 uM by Kinomescan method relative to control. The essentials: as §1
In series [15] the target is High affinity nerve growth factor receptor (Homo sapiens) (UniProt P04629). Briefly: Binding affinity to wild-type human partial length TRKA (G475 to G790 residues) expressed in mammalian expression system assessed as residual binding level at 1 uM by Kinomescan method relative to control.
Series [16] is described as follows: Oral bioavailability in Sprague-Dawley rat at 10 mg/kg. The format is ADME, organism-based. Conditions: in vivo. The essentials:
(§4)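 Male Sprague-Dawley rats, 6–8 weeks old and fasted overnight, dosed IV at 1 mg/kg or PO at 10 mg/kg. Formulation was 5% DMSO/40% PEG400/55% saline (1 mg/mL). Jugular blood collected on heparin from 1 min to 8 h (IV) or 5 min to 24 h (PO). Plasma separated by centrifugation at 2–8 °C and stored at −80 °C.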

Series [17] has as its target Mast/stem cell growth factor receptor Kit (Homo sapiens, UniProt P10721). Put plainly: Inhibition of TEL-fused c-KIT (unknown origin) expressed in mouse BA/F3 cells assessed as growth inhibition after 72 hrs by CellTiter-Glo or CCK-8 assay. The format is cell-based. The essentials:
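Parental BaF3 or IL-3-independent TEL-kinase BaF3 lines, made by retroviral infection and puromycin selection, grown in RPMI 1640 with 10% FBS. Cells seeded at 1–3 × 10^4 cells/mL with serial compound concentrations for 72 h. Viability read by CellTiter-Glo luminescence or CCK-8 absorbance at 450/655 nm and normalised to DMSO. GI50 obtained by triplicate testing with linear regression. Selectivity is the ratio of the two GI50 values.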

For another series, the species on record is Homo sapiens. Put plainly: Selectivity index, ratio of IC50 for PDGFRbeta (unknown origin) by ADP-Glo kinase assay to IC50 for PDGFRalpha (unknown origin) by ADP-Glo kinase assay. (ADP-Glo turns the ADP formed in a reaction into a luminescent signal.)
Series [18] in a line: Cmax in Sprague-Dawley rat at 1 mg/kg, iv. Conditions: in vivo. The format is ADME, organism-based. Also noted: dose 1 mg/kg, route intravenous. An outline of the steps: as §4
Series [19] deals with Platelet-derived growth factor receptor alpha (Homo sapiens, UniProt P16234). Briefly: Inhibition of PDGFRalpha in human EOL-1 cells assessed as decrease in ERK1/2 phosphorylation at T202/Y204 residues up to 300 nM after 2 hrs by Western blot analysis. It counts as cell-based. (A western blot detects proteins with antibodies after separation by electrophoresis.)
A further series has as its system EOL1. Put plainly: Cell cycle arrest in human EOL-1 cells assessed as accumulation at G0/G1 phase at 0.01 to 0.3 uM after 12 hrs by propidium iodide/RNase staining-based flow cytometric analysis. It counts as functional. The essentials: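 Cells treated with compound or DMSO for the stated periods, fixed overnight in 70% cold ethanol at −20 °C, stained with PI/RNase buffer, then analysed by flow cytometry for cell-cycle distribution. For NCI-H1703 stimulation, PDGF AA was used at 100 ng/mL.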
For orientation: In flow cytometry, cells or beads pass a laser one at a time.

Sequence of Platelet-derived growth factor receptor alpha (P16234 whole entry): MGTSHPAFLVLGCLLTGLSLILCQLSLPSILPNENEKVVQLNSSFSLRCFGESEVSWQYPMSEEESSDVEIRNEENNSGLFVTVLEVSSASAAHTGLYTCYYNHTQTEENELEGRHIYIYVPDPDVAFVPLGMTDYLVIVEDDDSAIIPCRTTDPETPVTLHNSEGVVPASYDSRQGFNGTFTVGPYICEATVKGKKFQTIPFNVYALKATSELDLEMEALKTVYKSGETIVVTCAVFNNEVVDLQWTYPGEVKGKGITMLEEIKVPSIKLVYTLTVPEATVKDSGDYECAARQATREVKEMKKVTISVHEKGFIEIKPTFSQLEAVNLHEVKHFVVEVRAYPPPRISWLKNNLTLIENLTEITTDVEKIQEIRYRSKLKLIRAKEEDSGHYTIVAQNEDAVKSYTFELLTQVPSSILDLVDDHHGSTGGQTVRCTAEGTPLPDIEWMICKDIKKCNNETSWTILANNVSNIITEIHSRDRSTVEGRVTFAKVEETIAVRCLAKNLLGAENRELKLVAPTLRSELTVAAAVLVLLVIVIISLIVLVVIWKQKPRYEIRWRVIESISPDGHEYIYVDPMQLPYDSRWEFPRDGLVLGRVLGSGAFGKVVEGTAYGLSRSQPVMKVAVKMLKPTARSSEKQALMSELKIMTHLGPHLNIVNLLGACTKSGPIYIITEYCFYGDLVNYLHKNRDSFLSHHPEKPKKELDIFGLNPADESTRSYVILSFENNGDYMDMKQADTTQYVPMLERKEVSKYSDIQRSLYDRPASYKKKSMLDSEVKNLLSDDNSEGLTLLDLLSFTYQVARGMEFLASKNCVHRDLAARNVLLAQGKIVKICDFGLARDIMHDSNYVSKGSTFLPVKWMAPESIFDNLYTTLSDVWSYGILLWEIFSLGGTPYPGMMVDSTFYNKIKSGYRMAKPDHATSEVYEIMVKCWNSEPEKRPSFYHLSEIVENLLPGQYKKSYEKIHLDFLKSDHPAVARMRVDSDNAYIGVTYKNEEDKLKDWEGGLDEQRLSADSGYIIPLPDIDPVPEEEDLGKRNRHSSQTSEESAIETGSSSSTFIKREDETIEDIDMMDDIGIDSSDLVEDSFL
Sequence of Mitogen-activated protein kinase kinase kinase 11 (Homo sapiens) (Q16584 whole entry, looked up, the tested form may be a part): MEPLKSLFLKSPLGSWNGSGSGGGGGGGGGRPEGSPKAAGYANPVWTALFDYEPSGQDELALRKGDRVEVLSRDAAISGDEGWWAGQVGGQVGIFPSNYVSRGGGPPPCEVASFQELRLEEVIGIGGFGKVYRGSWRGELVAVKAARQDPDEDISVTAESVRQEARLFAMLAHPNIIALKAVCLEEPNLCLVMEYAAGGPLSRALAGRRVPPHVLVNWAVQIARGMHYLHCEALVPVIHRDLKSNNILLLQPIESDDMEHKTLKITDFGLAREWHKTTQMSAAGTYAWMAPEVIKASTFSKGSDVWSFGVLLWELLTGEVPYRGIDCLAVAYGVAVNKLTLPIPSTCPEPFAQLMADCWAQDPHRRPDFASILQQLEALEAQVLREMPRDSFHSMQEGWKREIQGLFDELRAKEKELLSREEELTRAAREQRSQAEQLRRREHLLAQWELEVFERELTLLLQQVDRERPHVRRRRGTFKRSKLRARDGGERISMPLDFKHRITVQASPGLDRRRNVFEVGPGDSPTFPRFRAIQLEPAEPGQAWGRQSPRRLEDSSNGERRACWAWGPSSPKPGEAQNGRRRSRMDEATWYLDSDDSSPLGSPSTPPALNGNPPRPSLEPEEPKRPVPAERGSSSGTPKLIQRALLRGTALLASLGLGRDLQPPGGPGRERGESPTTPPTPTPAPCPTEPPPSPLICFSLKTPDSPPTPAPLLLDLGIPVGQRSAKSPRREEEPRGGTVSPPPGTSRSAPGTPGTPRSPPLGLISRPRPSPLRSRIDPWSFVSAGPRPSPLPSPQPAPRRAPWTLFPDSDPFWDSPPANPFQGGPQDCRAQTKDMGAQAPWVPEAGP
Sequence of Receptor tyrosine-protein kinase erbB-4 (Homo sapiens) (Q15303 whole entry, the tested form may be a part): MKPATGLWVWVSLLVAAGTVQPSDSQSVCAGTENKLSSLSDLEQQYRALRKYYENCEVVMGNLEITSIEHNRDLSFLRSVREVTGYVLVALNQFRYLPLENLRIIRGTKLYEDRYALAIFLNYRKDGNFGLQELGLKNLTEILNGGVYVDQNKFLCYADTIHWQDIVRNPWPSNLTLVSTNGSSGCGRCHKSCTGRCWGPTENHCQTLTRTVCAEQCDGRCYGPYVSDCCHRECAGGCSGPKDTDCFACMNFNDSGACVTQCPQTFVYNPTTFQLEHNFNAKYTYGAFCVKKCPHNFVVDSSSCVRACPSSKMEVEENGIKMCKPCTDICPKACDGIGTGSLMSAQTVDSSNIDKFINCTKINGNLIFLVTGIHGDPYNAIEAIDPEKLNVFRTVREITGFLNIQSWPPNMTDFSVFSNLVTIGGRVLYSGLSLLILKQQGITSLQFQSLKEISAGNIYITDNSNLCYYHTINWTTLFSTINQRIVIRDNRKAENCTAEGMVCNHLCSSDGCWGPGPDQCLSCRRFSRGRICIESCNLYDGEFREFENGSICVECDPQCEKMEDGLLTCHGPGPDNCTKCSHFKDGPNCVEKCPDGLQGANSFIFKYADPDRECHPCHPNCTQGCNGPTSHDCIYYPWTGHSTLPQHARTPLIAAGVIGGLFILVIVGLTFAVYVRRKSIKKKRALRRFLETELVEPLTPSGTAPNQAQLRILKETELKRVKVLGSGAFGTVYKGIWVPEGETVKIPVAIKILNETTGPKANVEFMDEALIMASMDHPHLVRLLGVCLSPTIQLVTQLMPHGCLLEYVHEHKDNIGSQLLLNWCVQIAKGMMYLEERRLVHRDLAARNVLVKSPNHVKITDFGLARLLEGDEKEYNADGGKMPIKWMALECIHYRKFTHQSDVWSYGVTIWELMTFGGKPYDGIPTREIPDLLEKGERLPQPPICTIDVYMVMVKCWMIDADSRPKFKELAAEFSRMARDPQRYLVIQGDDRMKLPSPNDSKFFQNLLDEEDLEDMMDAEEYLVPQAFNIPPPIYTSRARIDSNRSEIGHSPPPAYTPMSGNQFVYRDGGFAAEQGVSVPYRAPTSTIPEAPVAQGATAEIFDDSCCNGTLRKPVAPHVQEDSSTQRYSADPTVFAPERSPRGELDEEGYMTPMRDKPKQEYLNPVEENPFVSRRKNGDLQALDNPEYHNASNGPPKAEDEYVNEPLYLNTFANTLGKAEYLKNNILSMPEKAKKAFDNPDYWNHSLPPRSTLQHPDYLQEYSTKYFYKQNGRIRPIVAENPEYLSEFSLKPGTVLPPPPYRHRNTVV
Sequence of Ephrin type-B receptor 2 (Homo sapiens) (P29323 whole entry, the tested form may be a part): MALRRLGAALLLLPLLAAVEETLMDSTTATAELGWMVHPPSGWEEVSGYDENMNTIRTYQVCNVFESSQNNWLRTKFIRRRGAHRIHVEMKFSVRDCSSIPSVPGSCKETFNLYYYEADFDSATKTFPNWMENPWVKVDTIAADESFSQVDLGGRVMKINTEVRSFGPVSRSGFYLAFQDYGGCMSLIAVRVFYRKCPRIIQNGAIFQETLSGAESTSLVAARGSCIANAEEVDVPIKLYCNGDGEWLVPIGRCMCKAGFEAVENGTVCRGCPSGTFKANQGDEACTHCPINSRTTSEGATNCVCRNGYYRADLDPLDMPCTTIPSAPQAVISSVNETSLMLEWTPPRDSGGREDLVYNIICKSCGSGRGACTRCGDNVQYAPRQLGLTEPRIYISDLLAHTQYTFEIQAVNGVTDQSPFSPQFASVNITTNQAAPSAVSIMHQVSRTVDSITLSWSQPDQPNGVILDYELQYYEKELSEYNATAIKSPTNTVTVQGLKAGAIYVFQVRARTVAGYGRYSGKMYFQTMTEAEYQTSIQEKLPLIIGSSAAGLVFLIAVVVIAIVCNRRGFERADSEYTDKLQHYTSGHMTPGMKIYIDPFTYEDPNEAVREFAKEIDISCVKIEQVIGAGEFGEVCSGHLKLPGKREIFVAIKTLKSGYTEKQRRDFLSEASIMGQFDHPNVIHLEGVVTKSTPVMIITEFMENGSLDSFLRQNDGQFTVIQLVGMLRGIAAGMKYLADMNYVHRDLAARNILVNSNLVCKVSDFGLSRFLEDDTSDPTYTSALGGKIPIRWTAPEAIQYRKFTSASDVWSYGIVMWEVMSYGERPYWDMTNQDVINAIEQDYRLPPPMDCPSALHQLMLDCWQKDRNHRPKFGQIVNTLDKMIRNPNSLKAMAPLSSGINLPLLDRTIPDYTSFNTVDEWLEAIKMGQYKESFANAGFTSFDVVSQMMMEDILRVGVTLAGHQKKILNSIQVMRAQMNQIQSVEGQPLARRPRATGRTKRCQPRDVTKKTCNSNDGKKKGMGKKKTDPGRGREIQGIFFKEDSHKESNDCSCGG
Sequence of Serine/threonine-protein kinase RIO1 (Homo sapiens) (Q9BRS2 whole entry, the tested form may be a part): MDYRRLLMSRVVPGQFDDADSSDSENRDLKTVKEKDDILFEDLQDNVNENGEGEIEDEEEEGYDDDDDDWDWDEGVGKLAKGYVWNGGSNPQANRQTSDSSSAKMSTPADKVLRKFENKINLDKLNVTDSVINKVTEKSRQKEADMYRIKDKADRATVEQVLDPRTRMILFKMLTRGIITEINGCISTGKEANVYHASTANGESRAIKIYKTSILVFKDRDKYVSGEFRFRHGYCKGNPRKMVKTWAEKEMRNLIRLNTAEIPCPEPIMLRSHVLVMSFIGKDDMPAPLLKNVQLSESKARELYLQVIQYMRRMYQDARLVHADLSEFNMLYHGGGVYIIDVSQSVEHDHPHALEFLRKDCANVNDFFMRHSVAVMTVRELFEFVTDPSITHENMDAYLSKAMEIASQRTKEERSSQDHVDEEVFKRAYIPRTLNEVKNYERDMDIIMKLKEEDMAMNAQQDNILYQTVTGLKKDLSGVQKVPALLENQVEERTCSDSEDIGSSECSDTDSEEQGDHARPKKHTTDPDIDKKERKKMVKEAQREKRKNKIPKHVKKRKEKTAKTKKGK

On to `Cc1ccc(NC(=O)c2ccc(CN(CCN(C)C)C(=O)c3cccnc3)cc2)cc1Nc1nccc(-c2cccnc2)n1`, for which the Activity in [1] turned out to be 100%; in [2], 33%; in series [3] it was 100%; in [4] it was 100%; in series [5], 85%; in series [6] it was 94%. Moreover, the Activity in series [7] turned out to be 81%; in series [8] it was 86%; in series [9], 100%; in series [10], 100%; in series [11], 100%; in series [12], 100%. The results for the Activity in [13], in series [14] and in [15] were 96%, 100% and 95%, respectively. The bioavailability in [16] came to 1.96%. In addition, the GI50 in series [17] is > 10 µM. In addition, in the series filed under Homo sapiens, the Ratio IC50 was 46. The compound further had a Cmax in series [18] of 4590 ng/mL. Further, the inhibition result in series [19] was “Active”. Besides, the result in the series with EOL1 was Active.
